The source of these data is ChEMBL document CHEMBL1151715, “Novel D-xylose derivatives stimulate muscle glucose uptake by activating AMP-activated protein kinase alpha” (J Med Chem, 2008).

Activity calls are given as the source filed them.

In data set [1] the test system is L6. Description: Effect on [3H]2-deoxy-D-glucose uptake in rat L6 cells at 400 uM relative to control. The class given is functional. The method, boiled down:
(§1)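 L6 myotubes were held in αMEM with 2% FCS and 23.0 mM D-glucose for 24 h. They were then treated with increasing concentrations in medium with 10% FCS and 23.0 mM D-glucose for 7 or 18 h; vehicle controls ran 18 h. After washing, uptake was measured with 0.1 mM dGlc plus 1.3 µCi/mL [3H]dGlc in PBS pH 7.4 for 5 min at room temperature. Ice-cold PBS stop, SDS lysis, scintillation counting; basal rate set to 100%.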

Data set [2] in a line: Cytotoxicity against rat L6 cells by MTT assay. The class given is cell-based. In short, it runs like this: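 MTT assay on L6 myotubes after the treatment incubations: MTT at 2 mg/mL in αMEM for 30 min at 37 °C, formazan dissolved in DMSO, absorbance read at 570 nm.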
In general terms: Tetrazolium dyes change colour on reduction, which living cells bring about.

Data set [3] concerns L6. Description: Increase in GLUT1myc abundance in rat L6 cell membrane at 5 µM after 18 hrs. It counts as functional, cell-based. The method, boiled down: (§2)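 Myc-tagged GLUT1 or GLUT4 L6 myotubes were preconditioned at 5.5 or 23.0 mM glucose for 24 h, then treated in 10% FCS medium for 7 h (18 h for the 5 µM agent). Insulin was 200 nM for 30 min. Intact cells were labeled with rabbit anti-myc (1:200), fixed in 3% formaldehyde, and given HRP anti-rabbit IgG (1:2000). OPD colour was read at 492 nm.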

Data set [4] is described as follows: Effect on [3H]2-deoxy-D-glucose uptake in human skeletal muscle cells at 150 uM relative to control. It counts as functional.
In data set [5] the test system is L6. Description: Effect on [3H]2-deoxy-D-glucose uptake in rat L6 cells at 5 uM relative to control. The class given is functional, cell-based. The following applies: TDE = time-dependent effect. In short, it runs like this:
as §1

Data set [6] relates to Serum. In words: Protein binding in fetal calf serum at 5 uM. The settings on record: cattle. It counts as ADME, cell-free, Bos taurus. In short, it runs like this: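 αMEM with 10% FCS was spiked at 4.6–23.0 µM and held 60 min at 37 °C for total concentration. Samples were ultrafiltered through a 10 kDa cutoff (4400g, 60 min), and the filtrate was hexane-extracted and analysed by LC-MS (SIR m/z 432) for free concentration.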

Data set [7] concerns L6. In words: Increase in GLUT4myc abundance in rat L6 cell membrane at 150 uM after 7 hrs. It counts as functional, cell-based. The method, boiled down:
as §2

Data set [8] concerns L6. Description: Increase in GLUT1myc abundance in rat L6 cell membrane at 20 mM after 7 hrs. It counts as functional, cell-based. In short, it runs like this:
as §2

Data set [9] concerns L6. In words: Activation of 5-AMP-induced AMPKalpha in rat L6 cells assessed as […] phosphorylation at 150 uM relative to control in presence of compound C. It counts as cell-based.
In data set [10] the test system is L6. In words: Increase in GLUT1myc abundance in rat L6 cell membrane at 150 uM after 7 hrs. It counts as functional, cell-based. In short, it runs like this: as §2
The species named for data set [11] is Homo sapiens. In words: Activation of 5-AMP-induced AMPKalpha in human skeletal muscle cells assessed as […] phosphorylation at 150 uM relative to control. In short, it runs like this: (§3)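 Primary human skeletal myoblasts from the rectus abdominis of a donor were differentiated into myotubes and treated in medium with 10% (v/v) FCS, 23.0 mM D-glucose and agent, with vehicle controls. Whole-cell lysates were Western blotted for total AMPKα and […]-AMPKα, with ECL detection and densitometry.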

Data set [12] relates to L6. Description: Effect on [3H]2-deoxy-D-glucose uptake in rat L6 cells at 150 uM relative to control. The class given is functional, cell-based. The following applies: TDE = time-dependent effect. In short, it runs like this:
as §1

The test system of data set [13] is L6. Description: Activation of 5-AMP-induced AMPKalpha in rat L6 cells assessed as […] phosphorylation at 150 uM relative to control. The class given is cell-based. In short, it runs like this: (§4)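 L6 myotubes preconditioned 24 h in αMEM with 2% FCS and 23.0 mM D-glucose, then given fresh medium with 10% (v/v) FCS, 23.0 mM D-glucose and test agent; controls received vehicle. Whole-cell lysates (Tris pH 7.5 with phosphatase and protease inhibitors) were blotted for AMPKα and […]-AMPKα, detected by ECL, and bands quantified by densitometry.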

Data set [14] deals with L6. Description: Inhibition of [3H]2-deoxy-D-glucose uptake in rat L6 cells at 150 uM in presence of 100 nM wortmannin. It counts as functional, cell-based. The method, boiled down: (§5)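 L6 myotubes at 23 mM D-glucose received 100 nM wortmannin 30 min before the agents. Treatment ran in 10% FCS medium for 7 h (18 h for the 5 µM agent). A 5-min [3H]dGlc uptake (0.1 mM dGlc, 1.3 µCi/mL) in PBS at room temperature followed, with the vehicle basal rate set to 100%.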

Data set [15] concerns L6. In words: Effect on [3H]2-deoxy-D-glucose uptake in rat L6 cells at 50 uM relative to control. The settings on record: TDE = time-dependent effect. It counts as functional, cell-based. In short, it runs like this:
as §1

The subject of data set [16] is L6. In words: Increase in GLUT1myc abundance in rat L6 cell membrane at 50 uM after 7 hrs. It counts as functional, cell-based. In short, it runs like this: as §2
Data set [17] can be described thus: Effect on [3H]2-deoxy-D-glucose uptake in human skeletal muscle cells at 5 uM relative to control. The class given is functional.
Data set [18] relates to L6. Description: Activation of 5-AMP-induced AMPKalpha in rat L6 cells assessed as reduction in hexose transport at 5 uM relative to control in presence of compound C. Further details: scale not given: the % may be the effect or the level left.
Data set [19] concerns L6. In words: Effect on [3H]2-deoxy-D-glucose uptake in rat L6 cells at 200 uM relative to control. The class given is functional. The method, boiled down: as §1
The species named for data set [20] is Homo sapiens. In words: Activation of 5-AMP-induced AMPKalpha in human skeletal muscle cells assessed as […] phosphorylation at 5 uM relative to control. In short, it runs like this: as §3
The test system of data set [21] is L6. Description: Inhibition of [3H]2-deoxy-D-glucose uptake in rat L6 cells at 5 uM in presence of 100 nM wortmannin. It counts as functional, cell-based. In short, it runs like this: as §5
Data set [22] deals with Serum. In words: Free concentration in fetal calf serum at 5 uM. The following applies: cattle.
In data set [23] the test system is L6. Description: Increase in GLUT1myc abundance in rat L6 cell membrane at 5 uM after 18 hrs.
Data set [24] has as its system L6. Description: Increase in GLUT4myc abundance in rat L6 cell membrane at 5 µM after 18 hrs. The class given is functional, cell-based. The method, boiled down:
as §2

Data set [25] relates to L6. In words: Activation of 5-AMP-induced AMPKalpha in rat L6 cells assessed as […] phosphorylation at 5 uM relative to control. It counts as cell-based. In short, it runs like this:
as §4

Data set [26] has as its system L6. Description: Effect on [3H]2-deoxy-D-glucose uptake in rat L6 cells at 250 uM relative to control. It counts as functional. The method, boiled down: as §1
The subject of data set [27] is L6. Description: Inhibition of [3H]2-deoxy-D-glucose uptake in rat L6 cells at 50 uM in presence of 100 nM wortmannin. It counts as functional, cell-based. In short, it runs like this: as §5
Data set [28] concerns L6. In words: Activation of 5-AMP-induced AMPKalpha in rat L6 cells assessed as […] phosphorylation at 50 uM relative to control. It counts as cell-based. The method, boiled down: as §4
Data set [29] is described as follows: Effect on [3H]2-deoxy-D-glucose uptake in human skeletal muscle cells at 50 uM relative to control. The class given is functional.
Data set [30] deals with L6. In words: Increase in GLUT4myc abundance in rat L6 cell membrane at 50 uM after 7 hrs. The class given is functional, cell-based. The method, boiled down:
as §2

The species entered for data set [31] is Homo sapiens. In words: Activation of 5-AMP-induced AMPKalpha in human skeletal muscle cells assessed as […] phosphorylation at 50 uM relative to control. The method, boiled down: as §3
Data set [32] has as its system L6. In words: Activation of 5-AMP-induced AMPKalpha in rat L6 cells assessed as […] phosphorylation at 50 uM relative to control in presence of compound C. It counts as cell-based.
The subject of data set [33] is L6. In words: Effect on [3H]2-deoxy-D-glucose uptake in rat L6 cells at 500 uM relative to control. It counts as functional. The method, boiled down:
as §1

Data set [34] relates to L6. In words: Effect on [3H]2-deoxy-D-glucose uptake in rat L6 cells at 1 mM relative to control. The class given is functional. In short, it runs like this: as §1

As for `O[C@@H]1[C@@H](O)[C@H](ON2CCCCC2)OC[C@H]1O`, in the data set with L6 [1], the “fold change (FC)” value is 0.94. In data set [2], the MCC amounted to 1 mM.
With `CCSC(SCC)[C@@H]1O[C@H](c2ccccc2)O[C@H](CO)[C@@H]1O`, the Activity result with L6 [3] is “inactive”; with L6 [8] (150 uM, in the assay text read “at 150 uM” for “at 20 mM”), “inactive”; with L6 [10], “inactive”; in the data set on L6 [16] it was “inactive”. Also, the “fold change (FC)” value stood at 1.49 in [4] and 5.25 with L6 [13]. The Activity entry with L6 [5] is “tde”; in the data set with Serum [6] it was 98%; in the data set on L6 [9] it was 60%; with L6 [12] it was “tde”; with L6 [15] it was “tde”. In addition, the result in the data set on L6 [7], in the data set listed under Homo sapiens [11] and in the data set with L6 [14] was Active.
As to `CCSC(SCC)[C@@H]1O[C@H](c2ccccc2)O[C@@H]2CO[C@H](c3ccccc3)O[C@@H]21`, the results for the “fold change (FC)” value (in data set [17]; in the data set on L6 [19]; in the data set with L6 [25]) were 1.59, 1.06 and 4.89, respectively. Also, the Activity with L6 [18] was 48.8%; in the data set on L6 [5] it was “tde”; in the data set with L6 [12], “tde”; in the data set with L6 [15], “tde”. Moreover, the result with L6 [3], in the data set with L6 [10], with L6 [23] and with L6 [16] was inactive. The molecule further displayed an MCC in [2] of 50 mM. Moreover, the result in the data set listed under Homo sapiens [20], in the data set on L6 [21] and in the data set on L6 [24] was Active. Besides, in the data set with Serum [22], the free concentration came to 100 nM.
As to `CCO[C@H]1[C@@H](CO)O[C@@H](c2ccccc2)O[C@H]1C(SCC)SCC`, in the data set with L6 [26], the “fold change (FC)” value is reported as 1.01. Moreover, the MCC in data set [2] was 0.6 mM.
`CCSC(SCC)[C@@H]1O[C@H](c2ccccc2)O[C@H](CO)[C@@H]1OC`: the result in the data set on L6 [27], in the data set with L6 [30] and in the data set listed under Homo sapiens [31] was Active. In addition, the Activity entry in the data set with L6 [3] was “inactive”; in the data set on L6 [8] (50 uM, in the assay text read “at 50 uM” for “at 20 mM”) it was “inactive”; in the data set with L6 [10] it was “inactive”; in the data set with L6 [16], “inactive”. Also, the figures for the fold change (FC) (in the data set with L6 [28]; in data set [29]) were 3.98 and 1.4, respectively. Also, the Activity entry in the data set with L6 [5] was “tde”; in the data set with L6 [12] it was “tde”; in the data set with L6 [32], 69.2%; with L6 [15], “tde”.
`CCS[C@@H]1OC[C@@H](O)[C@H](O)[C@H]1O`: the “fold change (FC)” value in the data set on L6 [33] is on record as 0.93. Besides, the MCC in data set [2] came to 1 mM.
For `O[C@@H]1[C@@H](O)[C@@H](OC2=CC=CCO2)OC[C@H]1O`, in the data set with L6 [34], the “fold change (FC)” value is on record as 0.99. In addition, the MCC in data set [2] was 5 mM.
